≈ marks a conversion by molar mass, not a printed value.
Experiments:
Candida parapsilosis = experiment: Antifungal activity against Candida parapsilosis GIM 2.190 assessed as fungal growth inhibition; format: functional; conditions: Lodderomyces parapsilosis
Summary of the method: (§1)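 Broth microdilution per NCCLS M27-A3, with fluconazole as positive control. Assay medium was RPMI 1640 buffered with MOPS. Inocula were diluted to 1–5 × 10^3 CFU mL−1 and seeded in 96-well plates. Compounds were dissolved in DMSO and serially diluted in the growth medium. MIC was the read-out.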

Candida tropicalis = experiment: Antifungal activity against Candida tropicalis CGMCC 2.3739 assessed as fungal growth inhibition; format: functional; summary of the method: as §1
Cryptococcus neoformans = experiment: Antifungal activity against Cryptococcus neoformans CGMCC 2.3161 assessed as fungal growth inhibition; format: functional; summary of the method: as §1
CYP1A2 = molecular target: T1, CYP1A2 (Homo sapiens, UniProt P05177); experiment: Inhibition of CYP1A2 in human liver microsomes using phenacetin as substrate at 10 uM incubated for 10 min by LC-MS/MS analysis relative to control; format: ADME, Microsome; conditions: probe phenacetin
T1 sequence (P05177 whole entry): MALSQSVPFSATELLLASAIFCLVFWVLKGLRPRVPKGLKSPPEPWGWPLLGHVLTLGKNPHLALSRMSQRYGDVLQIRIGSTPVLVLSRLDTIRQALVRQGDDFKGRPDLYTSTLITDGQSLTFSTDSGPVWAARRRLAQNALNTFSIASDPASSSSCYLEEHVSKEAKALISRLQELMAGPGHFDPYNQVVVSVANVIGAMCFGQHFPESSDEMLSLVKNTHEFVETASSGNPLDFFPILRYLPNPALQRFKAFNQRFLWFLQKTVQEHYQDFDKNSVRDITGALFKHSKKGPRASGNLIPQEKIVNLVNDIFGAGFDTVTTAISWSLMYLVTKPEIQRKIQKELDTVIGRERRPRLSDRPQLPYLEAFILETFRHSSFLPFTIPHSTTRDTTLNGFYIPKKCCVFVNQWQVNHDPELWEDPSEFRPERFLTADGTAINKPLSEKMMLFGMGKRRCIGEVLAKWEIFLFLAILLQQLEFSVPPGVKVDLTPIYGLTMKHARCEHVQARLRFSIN
Summary of the method: (§2)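 Human liver microsomes (0.253 mg mL−1) were used with probe substrates: phenacetin 90 μM (1A2), diclofenac 8 μM (2C9), S-mephenytoin 20 μM (2C19), dextromethorphan 4 μM (2D6), and midazolam 2 μM plus testosterone 50 μM (3A4). Test compound was at 10 μM. Mixtures were preincubated 5 min at 37 °C, then started with an NADPH regenerating system and run 10 min at 37 °C. Reactions were stopped with internal standard and supernatant analysed by LC-MS/MS. Isoform-selective inhibitors at 10 μM served as positive controls.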

CYP2C19 = CYP2C19 (Homo sapiens, UniProt P33261); experiment: Inhibition of CYP2C19 in human liver microsomes using S-mephenytoin as substrate at 10 uM incubated for 10 min by LC-MS/MS analysis relative to control; format: ADME, Microsome; conditions: probe S-mephenytoin; summary of the method: as §2
CYP2C19, sequence (P33261 whole entry): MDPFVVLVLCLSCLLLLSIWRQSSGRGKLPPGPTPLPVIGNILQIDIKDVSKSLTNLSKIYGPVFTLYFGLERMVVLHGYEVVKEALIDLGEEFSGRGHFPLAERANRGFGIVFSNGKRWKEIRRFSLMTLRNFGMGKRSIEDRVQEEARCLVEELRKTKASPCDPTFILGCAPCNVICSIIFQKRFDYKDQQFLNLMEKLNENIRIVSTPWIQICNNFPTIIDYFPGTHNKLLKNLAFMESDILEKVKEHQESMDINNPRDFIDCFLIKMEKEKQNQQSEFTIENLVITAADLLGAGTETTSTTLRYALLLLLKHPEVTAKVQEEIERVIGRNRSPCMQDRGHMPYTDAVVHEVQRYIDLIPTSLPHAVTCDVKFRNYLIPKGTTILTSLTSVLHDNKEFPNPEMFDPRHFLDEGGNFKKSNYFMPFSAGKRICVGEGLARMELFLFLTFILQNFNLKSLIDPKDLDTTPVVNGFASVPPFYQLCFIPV

CYP2D6 = CYP2D6 (Homo sapiens, UniProt P10635); experiment: Inhibition of CYP2D6 in human liver microsomes using dextromethorphan as substrate at 10 uM incubated for 10 min by LC-MS/MS analysis relative to control; format: ADME, Microsome; conditions: probe dextromethorphan; summary of the method: as §2
CYP2D6, sequence (P10635 whole entry): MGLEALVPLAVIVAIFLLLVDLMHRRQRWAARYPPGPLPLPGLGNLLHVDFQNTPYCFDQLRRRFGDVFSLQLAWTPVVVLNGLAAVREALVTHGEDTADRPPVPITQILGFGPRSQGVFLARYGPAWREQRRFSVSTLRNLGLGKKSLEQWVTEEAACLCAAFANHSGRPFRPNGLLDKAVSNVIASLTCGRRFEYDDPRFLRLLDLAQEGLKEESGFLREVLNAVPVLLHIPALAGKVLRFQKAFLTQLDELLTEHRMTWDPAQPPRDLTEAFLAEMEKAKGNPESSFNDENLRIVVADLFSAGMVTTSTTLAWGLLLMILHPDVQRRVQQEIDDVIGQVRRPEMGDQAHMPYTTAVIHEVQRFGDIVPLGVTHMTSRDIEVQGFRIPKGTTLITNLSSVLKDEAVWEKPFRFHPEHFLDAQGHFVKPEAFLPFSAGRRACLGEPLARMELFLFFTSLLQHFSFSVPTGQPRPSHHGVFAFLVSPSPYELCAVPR

DU-145 = experiment: Cytotoxicity against human DU-145 cells assessed as reduction in cell viability at 32 uM incubated for 24 hrs by CCK-8 assay; format: toxicity, cell-based; conditions: du-145, 24 h
Summary of the method: (§3)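 Cells from ATCC were grown in RPMI-1640 or DMEM with 10% FBS and 1% penicillin/streptomycin. They were seeded at 5 × 10^4 cells/well and allowed to adhere overnight at 37 °C, 5% CO2, with at least 6 replicates per group. Compounds were applied at 2–64 μM for 24 h; medium-only wells served as control. Viability was measured by CCK-8 absorbance at 450 nm.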

[1] = Metabolic stability in human liver microsomes assessed as intrinsic clearance measured upto 60 min by LC-MS/MS analysis; format: ADME, Microsome; conditions: 1 h
Summary of the method: (§4)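 Human liver microsomes were diluted to 0.59 mg mL−1 in 100 mM potassium phosphate buffer and prewarmed 10 min at 37 °C. Compound was added from a 100 μM working solution. Incubation was 60 min at 37 °C with NADPH, alongside a no-cofactor control. Samples taken at 5, 15, 30, 45 and 60 min were quenched in acetonitrile containing tolbutamide and labetalol, centrifuged, and analysed by LC-MS/MS.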

Candida albicans [2] = experiment: Antifungal activity against Candida albicans ATCC SC5314 assessed as fungal growth inhibition; format: functional; summary of the method: as §1
Candida albicans [3] = experiment: Antifungal activity against Candida albicans CPCC400616 assessed as fungal growth inhibition; format: functional; summary of the method: as §1
Nakaseomyces glabratus = experiment: Antifungal activity against clinical isolate Candida glabrata assessed as fungal growth inhibition; format: functional; summary of the method: as §1
Pichia kudriavzevii = experiment: Antifungal activity against Pichia kudriavzevii GIM 2.1 assessed as fungal growth inhibition; format: functional; summary of the method: as §1
MDA-MB-231 = experiment: Cytotoxicity against human MDA-MB-231 cells assessed as reduction in cell viability at 32 uM incubated for 24 hrs by CCK-8 assay; format: toxicity, cell-based; conditions: mda-mb-231, 24 h; summary of the method: as §3
L929 = experiment: Cytotoxicity against mouse L929 cells assessed as reduction in cell viability at 32 uM incubated for 24 hrs by CCK-8 assay; format: toxicity, cell-based; conditions: l929, 24 h; summary of the method: as §3
[4] = Metabolic stability in human liver microsomes assessed as half life measured upto 60 min by LC-MS/MS analysis; format: ADME, Microsome; summary of the method: as §4
CYP2C9 = CYP2C9 (Homo sapiens, UniProt P11712); experiment: Inhibition of CYP2C9 in human liver microsomes using diclofenac as substrate at 10 uM incubated for 10 min by LC-MS/MS analysis relative to control; format: ADME, Microsome; conditions: probe diclofenac; summary of the method: as §2
CYP2C9, sequence (P11712 whole entry): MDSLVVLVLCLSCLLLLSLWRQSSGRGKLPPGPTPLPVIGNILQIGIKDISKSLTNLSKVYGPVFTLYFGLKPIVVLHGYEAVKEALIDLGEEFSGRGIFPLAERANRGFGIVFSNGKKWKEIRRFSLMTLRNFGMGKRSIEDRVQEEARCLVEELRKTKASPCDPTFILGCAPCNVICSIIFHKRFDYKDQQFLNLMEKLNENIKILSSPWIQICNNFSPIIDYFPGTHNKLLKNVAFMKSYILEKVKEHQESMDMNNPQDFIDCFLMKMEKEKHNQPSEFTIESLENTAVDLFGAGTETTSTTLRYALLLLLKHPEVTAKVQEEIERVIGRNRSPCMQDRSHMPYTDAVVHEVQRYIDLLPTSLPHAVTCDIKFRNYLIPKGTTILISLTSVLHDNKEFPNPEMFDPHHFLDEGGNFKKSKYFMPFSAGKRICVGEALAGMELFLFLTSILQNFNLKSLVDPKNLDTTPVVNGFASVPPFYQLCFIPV

[5] = Metabolic stability in human liver microsomes assessed as remaining measured upto 60 min by LC-MS/MS analysis; format: ADME, Microsome; conditions: read-out: Stability; summary of the method: as §4
CYP3A4 = CYP3A4 (Homo sapiens, UniProt P08684); experiment: Inhibition of CYP3A4 in human liver microsomes using midazolam and testosterone as substrates at 10 uM incubated for 10 min by LC-MS/MS analysis relative to control; format: ADME, Microsome; conditions: probe midazolam and testosterone; summary of the method: as §2
CYP3A4, sequence (P08684 whole entry): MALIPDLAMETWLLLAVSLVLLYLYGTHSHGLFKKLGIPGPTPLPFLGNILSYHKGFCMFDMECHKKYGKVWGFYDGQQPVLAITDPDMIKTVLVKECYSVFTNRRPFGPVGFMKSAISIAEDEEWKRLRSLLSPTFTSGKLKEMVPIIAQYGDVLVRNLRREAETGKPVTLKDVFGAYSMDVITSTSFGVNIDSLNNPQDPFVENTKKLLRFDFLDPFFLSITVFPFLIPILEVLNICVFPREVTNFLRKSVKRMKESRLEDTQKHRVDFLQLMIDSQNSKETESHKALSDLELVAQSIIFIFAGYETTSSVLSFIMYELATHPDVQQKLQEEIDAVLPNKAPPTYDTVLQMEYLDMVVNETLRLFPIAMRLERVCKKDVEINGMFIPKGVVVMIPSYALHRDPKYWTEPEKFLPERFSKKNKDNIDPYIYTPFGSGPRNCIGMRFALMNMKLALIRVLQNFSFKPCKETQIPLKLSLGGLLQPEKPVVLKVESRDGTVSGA

MIC (Candida parapsilosis): 1 µg/mL (≈ 2.24 µM)
MIC (Candida tropicalis): 0.25 µg/mL (≈ 0.561 µM)
MIC (Cryptococcus neoformans): 32 µg/mL (≈ 71.8 µM)
inhibition at 10 min, 10 µM (CYP1A2): 38.4%
inhibition at 10 min, 10 µM (CYP2C19): 89.4%
inhibition at 10 min, 10 µM (CYP2D6): 72.3%
CLH [1]: 94 µL/min/mg
MIC (Candida albicans [2]): 0.25 µg/mL (≈ 0.561 µM)
MIC (Candida albicans [3]): 1 µg/mL (≈ 2.24 µM)
MIC (Nakaseomyces glabratus): 1 µg/mL (≈ 2.24 µM)
MIC (Pichia kudriavzevii): 1 µg/mL (≈ 2.24 µM)
half-life [4]: 14.8 min
inhibition at 10 min, 10 µM (CYP2C9): 89.8%
remaining at 1 h [5]: 6.33%
inhibition at 10 min, 10 µM (CYP3A4): 92.3%
Structure (SMILES): COc1ccc(C(=O)C(Cn2ccnc2)NC(=O)c2cnc(-c3cccc(F)c3)nc2)cc1 (racemic)
Activity (DU-145): Non-Toxic
Activity (MDA-MB-231): Non-Toxic
Activity (L929): Non-Toxic

Reference: ChEMBL document CHEMBL5376019, “Design, synthesis and evaluation of 2-phenylpyrimidine derivatives as novel antifungal agents targeting CYP51” (RSC Med Chem, 2024)
